Source: ChEMBL document CHEMBL4130479, “Scalaradial Is a Potent Inhibitor of Transient Receptor Potential Melastatin 2 (TRPM2) Ion Channels” (J Nat Prod, 2017)
Calls of active or inactive are those of the source. The rule behind the calls is not given here.

Key:
[1] = target: T1, Transient receptor potential cation channel subfamily M member 2 (Homo sapiens, UniProt O94759); experiment: Inhibition of human FLAG-tagged TRPM2 expressed in HEK293 cells assessed as reduction in ADPR-induced intracellular calcium flux at 200 to 2000 nM measured after 60 mins by whole cell patch clamp electrophysiology method; type: cell-based
T1 sequence (O94759 whole entry): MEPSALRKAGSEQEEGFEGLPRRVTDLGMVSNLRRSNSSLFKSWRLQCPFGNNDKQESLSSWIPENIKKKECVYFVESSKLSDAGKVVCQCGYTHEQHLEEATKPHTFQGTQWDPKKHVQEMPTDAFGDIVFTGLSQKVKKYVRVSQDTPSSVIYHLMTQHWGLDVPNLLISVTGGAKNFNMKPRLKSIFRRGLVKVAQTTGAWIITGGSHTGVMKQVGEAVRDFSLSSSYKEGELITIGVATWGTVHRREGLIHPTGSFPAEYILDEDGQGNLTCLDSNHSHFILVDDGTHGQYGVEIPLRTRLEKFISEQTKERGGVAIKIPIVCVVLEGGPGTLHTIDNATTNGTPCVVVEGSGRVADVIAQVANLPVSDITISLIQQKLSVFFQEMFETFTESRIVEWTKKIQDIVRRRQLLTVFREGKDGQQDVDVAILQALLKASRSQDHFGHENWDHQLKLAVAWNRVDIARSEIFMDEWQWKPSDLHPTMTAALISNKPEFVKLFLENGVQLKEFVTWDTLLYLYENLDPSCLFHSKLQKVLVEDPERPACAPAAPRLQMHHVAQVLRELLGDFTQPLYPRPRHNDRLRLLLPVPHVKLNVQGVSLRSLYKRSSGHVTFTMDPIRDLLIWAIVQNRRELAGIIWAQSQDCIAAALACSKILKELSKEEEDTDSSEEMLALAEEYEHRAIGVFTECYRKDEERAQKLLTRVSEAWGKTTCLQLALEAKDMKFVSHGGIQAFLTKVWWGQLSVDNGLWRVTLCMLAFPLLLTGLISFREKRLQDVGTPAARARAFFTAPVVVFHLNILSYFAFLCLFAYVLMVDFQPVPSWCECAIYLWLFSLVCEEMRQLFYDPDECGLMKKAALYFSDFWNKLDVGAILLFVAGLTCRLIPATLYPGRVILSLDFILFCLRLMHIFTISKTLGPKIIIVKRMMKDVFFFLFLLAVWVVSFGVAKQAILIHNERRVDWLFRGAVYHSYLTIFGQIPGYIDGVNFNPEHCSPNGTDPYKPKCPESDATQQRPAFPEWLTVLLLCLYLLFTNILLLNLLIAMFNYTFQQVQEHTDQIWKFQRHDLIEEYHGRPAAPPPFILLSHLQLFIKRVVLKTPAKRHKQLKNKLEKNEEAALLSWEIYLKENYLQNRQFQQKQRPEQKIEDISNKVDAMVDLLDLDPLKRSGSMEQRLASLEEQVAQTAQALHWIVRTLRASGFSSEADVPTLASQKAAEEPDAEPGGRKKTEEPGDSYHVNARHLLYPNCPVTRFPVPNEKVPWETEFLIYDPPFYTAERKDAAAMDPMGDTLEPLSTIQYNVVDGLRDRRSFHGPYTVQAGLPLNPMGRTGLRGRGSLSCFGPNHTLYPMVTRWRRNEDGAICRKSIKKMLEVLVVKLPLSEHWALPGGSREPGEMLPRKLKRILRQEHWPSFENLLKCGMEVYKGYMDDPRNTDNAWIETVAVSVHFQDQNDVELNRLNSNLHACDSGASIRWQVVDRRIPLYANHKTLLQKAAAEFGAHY
Procedure, shortened: (§1)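 HEK293 cells stably carrying tetracycline-inducible FLAG-human TRPM2, induced 6–9 h, preincubated 30–60 min with compound in external Ringer's, 21–25 °C. Whole-cell patch clamp used K-glutamate pipette solution with 100 μM ADPR and Ca2+ buffered to 300 nM. Ramps from −100 to +100 mV over 50 ms at 0.5 Hz.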

HEK293 [2] = experiment: Cytotoxicity against HEK293 cells assessed as effect on cell viability at 2 uM; type: cell-based; conditions: human, hek293, 2 µM
HEK293 [3] = experiment: Cytotoxicity against HEK293 cells assessed as cell rounding at 2 uM; type: cell-based; conditions: human, hek293, 2 µM
HEK293 [4] = experiment: Cytotoxicity against HEK293 cells assessed as granule formation at 2 uM; type: cell-based; conditions: human, hek293, 2 µM
HEK293 [5] = experiment: Cytotoxicity against HEK293 cells assessed as cell blebbing at 2 uM; type: cell-based; conditions: human, hek293, 2 µM
[6] = target: T1, Transient receptor potential cation channel subfamily M member 2; experiment: Inhibition of human TRPM2 expressed in HEK293 cells assessed as reduction in ADPR-induced intracellular calcium flux at 0 mV holding potential by whole cell patch clamp electrophysiology method; type: cell-based
Procedure, shortened: (§2)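 Human FLAG-TRPM2 in HEK293 cells, induced with tetracycline for 6–9 h and incubated 30–60 min in external Ringer's (0.1–2 μM) before patching. Pipette was K-glutamate, Ca2+ buffered to 300 nM, with 100 μM ADPR. Ramps ran −100 to +100 mV from a 0 mV holding potential, 0.5 Hz.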

[7] = target: T1, Transient receptor potential cation channel subfamily M member 2; experiment: Inhibition of human FLAG-tagged TRPM2 expressed in HEK293 cells assessed as reduction in ADPR-induced intracellular calcium flux after 30 to 60 mins by whole cell patch clamp electrophysiology method; type: cell-based; procedure, shortened: as §2
[8] = target: T1, Transient receptor potential cation channel subfamily M member 2; experiment: Inhibition of human FLAG-tagged TRPM2 expressed in HEK293 cells assessed as reduction in ADPR-induced intracellular calcium flux at 2 uM by whole cell patch clamp electrophysiology method; type: cell-based; conditions: TDE = time-dependent effect
[9] = target: T1, Transient receptor potential cation channel subfamily M member 2; experiment: Inhibition of human FLAG-tagged TRPM2 expressed in HEK293 cells assessed as reduction in ADPR-induced intracellular calcium flux at 2 uM treated for 6 hrs followed by compound washout measured within 5 mins by whole cell patch clamp electrophysiology method; type: cell-based
[10] = target: Transient receptor potential cation channel subfamily M member 7 (Mus musculus) (UniProt Q923J1); experiment: Inhibition of mouse FLAG-tagged TRPM7 expressed in HEK293 cells assessed as reduction in BAPTA-induced intracellular calcium flux at 0.1 to 2 uM by whole cell patch clamp electrophysiology method; type: cell-based; conditions: TDE = time-dependent effect
Chain of Transient receptor potential cation channel subfamily M member 7 (Mus musculus) (Q923J1 whole entry): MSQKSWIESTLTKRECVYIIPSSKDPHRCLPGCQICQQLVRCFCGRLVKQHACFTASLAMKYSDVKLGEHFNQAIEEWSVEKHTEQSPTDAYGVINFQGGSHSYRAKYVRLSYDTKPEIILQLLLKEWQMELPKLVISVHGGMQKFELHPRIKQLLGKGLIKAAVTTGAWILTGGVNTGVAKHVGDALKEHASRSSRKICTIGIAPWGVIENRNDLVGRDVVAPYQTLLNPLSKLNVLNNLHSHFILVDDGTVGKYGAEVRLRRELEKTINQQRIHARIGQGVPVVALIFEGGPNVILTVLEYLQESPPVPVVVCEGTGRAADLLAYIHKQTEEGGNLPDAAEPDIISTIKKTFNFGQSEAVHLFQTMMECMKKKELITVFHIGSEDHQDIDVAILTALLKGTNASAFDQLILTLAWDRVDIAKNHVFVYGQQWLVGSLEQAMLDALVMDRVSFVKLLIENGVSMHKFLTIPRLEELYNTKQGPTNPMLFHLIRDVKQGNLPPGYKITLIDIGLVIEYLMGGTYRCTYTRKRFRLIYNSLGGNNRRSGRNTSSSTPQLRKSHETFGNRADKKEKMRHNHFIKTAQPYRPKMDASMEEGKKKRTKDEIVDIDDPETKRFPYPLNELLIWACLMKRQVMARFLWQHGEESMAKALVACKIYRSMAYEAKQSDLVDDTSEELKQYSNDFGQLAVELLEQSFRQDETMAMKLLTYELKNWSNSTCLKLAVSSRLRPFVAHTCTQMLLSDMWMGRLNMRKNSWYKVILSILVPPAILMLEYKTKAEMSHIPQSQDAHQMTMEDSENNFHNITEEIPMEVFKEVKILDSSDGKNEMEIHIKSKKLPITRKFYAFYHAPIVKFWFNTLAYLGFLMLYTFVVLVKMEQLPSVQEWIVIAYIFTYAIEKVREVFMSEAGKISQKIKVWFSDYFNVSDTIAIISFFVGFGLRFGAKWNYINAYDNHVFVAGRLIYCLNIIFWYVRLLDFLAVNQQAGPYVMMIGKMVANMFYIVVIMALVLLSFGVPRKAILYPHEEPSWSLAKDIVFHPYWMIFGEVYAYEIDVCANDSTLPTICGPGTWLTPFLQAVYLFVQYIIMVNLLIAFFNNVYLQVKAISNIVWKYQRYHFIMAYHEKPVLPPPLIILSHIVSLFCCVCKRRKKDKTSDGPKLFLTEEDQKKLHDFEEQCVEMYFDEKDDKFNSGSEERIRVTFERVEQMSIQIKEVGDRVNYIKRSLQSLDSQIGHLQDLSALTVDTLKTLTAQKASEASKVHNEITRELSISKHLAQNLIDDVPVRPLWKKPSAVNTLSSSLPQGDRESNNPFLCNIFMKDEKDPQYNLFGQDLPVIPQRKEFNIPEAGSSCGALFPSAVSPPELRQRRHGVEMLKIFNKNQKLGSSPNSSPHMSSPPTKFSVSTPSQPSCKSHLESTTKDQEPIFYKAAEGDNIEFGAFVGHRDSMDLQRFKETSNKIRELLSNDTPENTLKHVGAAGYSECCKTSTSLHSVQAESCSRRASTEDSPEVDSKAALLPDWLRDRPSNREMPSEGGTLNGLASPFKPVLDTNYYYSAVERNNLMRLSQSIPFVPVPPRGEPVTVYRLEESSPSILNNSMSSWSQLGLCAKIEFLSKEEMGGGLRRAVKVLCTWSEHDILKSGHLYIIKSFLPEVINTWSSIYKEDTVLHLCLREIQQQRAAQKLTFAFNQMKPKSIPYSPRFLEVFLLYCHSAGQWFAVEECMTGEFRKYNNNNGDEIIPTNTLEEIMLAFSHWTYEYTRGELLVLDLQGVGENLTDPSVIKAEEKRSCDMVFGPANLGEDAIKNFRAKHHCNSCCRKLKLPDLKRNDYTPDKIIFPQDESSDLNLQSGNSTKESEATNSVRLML
Procedure, shortened: (§3)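 Mouse FLAG-TRPM7 in HEK293 cells, induced with tetracycline for 19–22 h and incubated with 100 nM–2 μM compound in culture medium from 15 min (maximum 60 min) before patching. Pipette was K-glutamate with 10 mM K-BAPTA. Ramps ran −100 to +100 mV, 0.5 Hz. Current at +80 mV and 200 s was normalized, and IC50 came from a fit.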

[11] = target: Transient receptor potential cation channel subfamily M member 7 (Mus musculus, UniProt Q923J1); experiment: Inhibition of mouse FLAG-tagged TRPM7 expressed in HEK293 cells assessed as reduction in BAPTA-induced intracellular calcium flux after 15 to 60 mins by whole cell patch clamp electrophysiology method; type: cell-based; procedure, shortened: as §3
Chain of Transient receptor potential cation channel subfamily M member 7 (Q923J1 whole entry): as above

[12] = target: ORAI1/STIM1 (Homo sapiens) (UniProt Q96D31+Q13586); experiment: Inhibition of EGFP-tagged Orai1/STIM1 (unknown origin) expressed in HEK293 cells assessed as reduction in BAPTA-induced calcium release activated calcium channel currents at 2 uM after 30 to 60 mins by whole cell patch clamp method; type: cell-based
Chain of ORAI1/STIM1 (Homo sapiens) (Q13586 23-685 partner limits assumed): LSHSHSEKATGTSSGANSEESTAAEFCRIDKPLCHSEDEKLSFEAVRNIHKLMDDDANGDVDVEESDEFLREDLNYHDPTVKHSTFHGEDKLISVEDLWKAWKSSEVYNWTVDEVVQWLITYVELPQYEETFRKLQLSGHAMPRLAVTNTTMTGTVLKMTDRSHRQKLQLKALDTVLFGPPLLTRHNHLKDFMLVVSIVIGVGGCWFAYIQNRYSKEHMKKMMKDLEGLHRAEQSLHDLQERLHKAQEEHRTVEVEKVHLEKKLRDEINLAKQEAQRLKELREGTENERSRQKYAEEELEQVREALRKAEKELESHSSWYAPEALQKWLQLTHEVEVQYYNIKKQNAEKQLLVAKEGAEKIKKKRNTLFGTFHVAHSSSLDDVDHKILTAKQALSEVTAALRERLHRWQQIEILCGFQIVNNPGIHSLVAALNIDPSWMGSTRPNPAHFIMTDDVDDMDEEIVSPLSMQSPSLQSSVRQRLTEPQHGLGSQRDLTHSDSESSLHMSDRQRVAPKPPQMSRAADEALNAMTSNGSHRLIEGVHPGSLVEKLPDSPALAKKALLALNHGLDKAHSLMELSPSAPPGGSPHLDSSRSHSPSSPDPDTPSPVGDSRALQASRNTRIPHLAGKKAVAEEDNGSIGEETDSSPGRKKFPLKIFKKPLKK
Chain of ORAI1/STIM1 (Homo sapiens) (Q96D31 whole entry): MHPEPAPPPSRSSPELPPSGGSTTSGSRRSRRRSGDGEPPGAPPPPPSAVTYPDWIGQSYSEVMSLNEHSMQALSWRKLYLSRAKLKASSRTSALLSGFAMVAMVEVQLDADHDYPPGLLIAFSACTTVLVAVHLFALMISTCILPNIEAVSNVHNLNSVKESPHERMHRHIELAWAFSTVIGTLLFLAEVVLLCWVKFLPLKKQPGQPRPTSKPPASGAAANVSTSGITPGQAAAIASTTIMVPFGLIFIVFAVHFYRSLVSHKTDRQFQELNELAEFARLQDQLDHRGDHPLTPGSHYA
Procedure, shortened: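 HEK293 cells stably expressing STIM1 and transiently transfected with CRACM1 (Orai1)-IRES-EGFP, recorded 24–48 h after transfection and picked by EGFP. Cells were exposed for 30–60 min. External solution held 10 mM CaCl2 (NaCl/TEA-based, pH 7.2). Pipette was Cs-glutamate with 20 mM Cs-BAPTA and 20 μM IP3. Ramps ran −150 to +150 mV over 50 ms at 0.5 Hz, read at −80 mV.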

[13] = target: Transient receptor potential cation channel subfamily M member 4 (Homo sapiens) (UniProt Q8TD43); experiment: Inhibition of TRPM4 in human Jurkat T cells assessed as reduction in intracellular calcium flux at 500 nM within 60 mins by whole cell patch clamp electrophysiology method; type: cell-based
Procedure, shortened: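 Endogenous TRPM4-like currents in Jurkat T cells, preincubated in standard external solution and recorded within 60 min. Pipette was Cs-glutamate with intracellular Ca2+ clamped to 2 μM. Ramps ran −100 to +100 mV over 50 ms at 0.5 Hz, and current was normalized and plotted against time.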

[14] = target: Transient receptor potential cation channel subfamily V member 1 (Rattus norvegicus) (UniProt O35433); experiment: Inhibition of TRPV1 in rat INS-1 cells assessed as reduction in intracellular calcium flux at 500 nM measured within 60 mins by whole cell patch clamp method; type: cell-based
Procedure, shortened: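 Endogenous TRPV1-like currents in INS-1 cells, preincubated in external solution and recorded within 60 min. Pipette was Cs-glutamate with Ca2+ unbuffered. Current was activated by 10 μM capsaicin in the bath. Ramps ran −100 to +100 mV, 50 ms, 0.5 Hz.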

[15] = target: Transient receptor potential cation channel subfamily M member 2 (Rattus norvegicus, UniProt E9PTA2); experiment: Inhibition of TRPM2 in rat INS-1 cells assessed as reduction in ADPR-induced intracellular calcium flux measured after 60 mins by whole cell patch clamp electrophysiology method; type: cell-based
Procedure, shortened: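 Whole-cell TRPM2 currents in INS-1 cells at 21–25 °C. Pipette was Cs-glutamate with ADPR and no Ca2+ chelator. Compound (10 nM–2 μM) in external Ringer's, recorded within the first 60 min of incubation. Ramps ran −100 to +100 mV, 50 ms, 0.5 Hz. Current at −80 mV and 50 s was normalized to control, and IC50 came from a dose–response fit.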

INS1 [16] = experiment: Cytotoxicity against rat INS-1 cells assessed as granule formation; type: cell-based
Procedure, shortened: (§4)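 INS-1 cells (RPMI, 10% FBS, 37 °C, 5% CO2) kept under continual scalaradial exposure in standard external solution during whole-cell patching. Cells were scored by eye for rounding, granule formation and blebbing over at least 1 h.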

INS1 [17] = experiment: Cytotoxicity against rat INS-1 cells assessed as cell rounding; type: cell-based; procedure, shortened: as §4
INS1 [18] = experiment: Cytotoxicity against rat INS-1 cells assessed as cell blebbing; type: cell-based; procedure, shortened: as §4
INS1 [19] = experiment: Cytotoxicity against rat INS-1 cells at 500 nM measured for 1 hr; type: cell-based; conditions: ins1, 1 h, 0.5 µM; procedure, shortened: as §4
Phospholipase A2 = target: T2, Phospholipase A2 (Apis mellifera, UniProt P00630); experiment: Inhibition of bee venom PLA2
T2 sequence (P00630 whole entry): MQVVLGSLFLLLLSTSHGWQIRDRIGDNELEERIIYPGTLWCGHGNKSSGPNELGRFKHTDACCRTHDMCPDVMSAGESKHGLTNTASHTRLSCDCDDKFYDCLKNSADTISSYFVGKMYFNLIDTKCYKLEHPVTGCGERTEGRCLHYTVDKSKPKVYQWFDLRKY

[20] = Inhibition of recombinant human sPLA2 using [1-14C]oleate-labelled autoclaved Escherichia coli as substrate measured after 15 mins
[21] = target: T1, Transient receptor potential cation channel subfamily M member 2; experiment: Inhibition of human FLAG-tagged TRPM2 expressed in HEK293 cells assessed as reduction in ADPR-induced intracellular calcium flux at 1 uM measured within 60 mins by whole cell patch clamp electrophysiology method; type: cell-based
Procedure, shortened: (§5)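 TRPM2-HEK293 cells incubated with the sPLA2 inhibitors in standard external Ringer's. Whole-cell currents were recorded within the first 60 min using K-glutamate pipette with 100 μM ADPR. Current at −80 mV was normalized to same-day controls, n = 3–17.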

HEK293 [22] = experiment: Cytotoxicity against HEK293 cells assessed as cell death at 5 to 10 uM measured for 1 hr; type: cell-based; conditions: human, hek293, 1 h
[23] = target: T1, Transient receptor potential cation channel subfamily M member 2; experiment: Inhibition of human FLAG-tagged TRPM2 expressed in HEK293 cells assessed as reduction in ADPR-induced intracellular calcium flux at 5 uM measured within 60 mins by whole cell patch clamp electrophysiology method; type: cell-based; procedure, shortened: as §5
HEK293 [24] = experiment: Cytotoxicity against HEK293 cells assessed as cell death at 25 to 50 uM measured for 1 hr; type: cell-based; conditions: human, hek293, 1 h
[25] = target: T1, Transient receptor potential cation channel subfamily M member 2; experiment: Inhibition of human FLAG-tagged TRPM2 expressed in HEK293 cells assessed as reduction in ADPR-induced intracellular […] at 20 to 200 nM measured after 60 mins by whole cell patch clamp electrophysiology method; type: cell-based; procedure, shortened: as §1
HEK293 [26] = experiment: Cytotoxicity against HEK293 cells assessed as effect on cell viability at 200 nM; type: cell-based; conditions: human, hek293, 0.2 µM
Procedure, shortened: (§6)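 Tetracycline-induced human TRPM2-HEK293 cells preincubated 60 min with compound in serum-containing medium, then moved to standard external Ringer's with compound still present for whole-cell recording ([…] internal). Cells scored by eye for rounding, granule formation and blebbing.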

HEK293 [27] = experiment: Cytotoxicity against HEK293 cells assessed as cell rounding at 200 nM; type: cell-based; conditions: human, hek293, 0.2 µM; procedure, shortened: as §6
HEK293 [28] = experiment: Cytotoxicity against HEK293 cells assessed as granule formation at 200 nM; type: cell-based; conditions: human, hek293, 0.2 µM; procedure, shortened: as §6
HEK293 [29] = experiment: Cytotoxicity against HEK293 cells assessed as cell blebbing at 200 nM; type: cell-based; conditions: human, hek293, 0.2 µM; procedure, shortened: as §6
[30] = target: T1, Transient receptor potential cation channel subfamily M member 2; experiment: Inhibition of human FLAG-tagged TRPM2 expressed in HEK293 cells assessed as reduction in H2O2-induced intracellular calcium flux pretreated for 30 secs followed by H2O2 addition measured for 120 secs by […]; type: cell-based
[31] = target: T1, Transient receptor potential cation channel subfamily M member 2; experiment: Inhibition of human FLAG-tagged TRPM2 expressed in HEK293 cells assessed as reduction in ADPR-induced intracellular calcium flux at 20 uM measured within 60 mins by whole cell patch clamp electrophysiology method; type: cell-based
Procedure, shortened: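 Tetracycline-induced HEK293 cells stably carrying FLAG-human TRPM2 were incubated with inhibitor in standard external Ringer's (pH 7.2). Whole-cell recordings were made during the first 60 min at 21–25 °C. Pipette: K-glutamate with unbuffered Ca2+ plus 100 μM ADPR. Ramps ran −100 to +100 mV over 50 ms at 0.5 Hz. Current was taken at −80 mV as % of same-day controls (n = 3–17).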

[32] = target: T1, Transient receptor potential cation channel subfamily M member 2; conditions: HEK293, 100 nM

## O=c1[nH]c2ccccc2n1C1CCN(Cc2ccc(-c3nc4cc5[nH]cnc5cc4nc3-c3ccccc3)cc2)CC1
[1]
  inhibition: inactive
HEK293 [2]
  Activity: Toxic
HEK293 [3]
  Activity: Toxic
HEK293 [4]
  Activity: Toxic
HEK293 [5]
  Activity: Toxic

## CCCCCc1ccc(/C=C/C(=O)Nc2ccccc2C(=O)O)cc1
[6]
  IC50: 4500 nM

## CC(=O)O[C@H]1C[C@@H]2[C@@]3(C)CCCC(C)(C)[C@@H]3CC[C@@]2(C)[C@@H]2CC=C(C=O)[C@H](C=O)[C@@]12C [SCALARADIAL]
[7]
  IC50: 210 nM
  inhibition: Dose-dependent effect
[8]
  inhibition: Tde
[9]
  inhibition: inactive
[10]
  inhibition: Tde
[11]
  IC50: 760 nM
[12]
  inhibition: inactive
[13]
  inhibition: inactive
[14]
  inhibition: inactive
[15]
  IC50: 330 nM
INS1 [16]
  Activity: Toxic
INS1 [17]
  Activity: Toxic
INS1 [18]
  Activity: Toxic
INS1 [19]
  Activity: Non-Toxic
Phospholipase A2
  IC50: 70 nM
[20]
  IC50: 5400 nM

## CCCCCCCCCCCCCCCCOCC(COCC)OP(=O)([O-])OC.[Li+] (stereo not given)
[21]
  inhibition: inactive
HEK293 [22]
  Activity: Toxic

## O=C(O)CC[C@@H](Cc1ccc(OCc2ccccc2)cc1)NC(=O)CCCCCCc1ccccc1
[23]
  inhibition: inactive
HEK293 [24]
  Activity: Toxic

## COC[C@H]1OC(=O)c2coc3c2[C@@]1(C)C1=C(C3=O)[C@@H]2CCC(=O)[C@@]2(C)C[C@H]1OC(C)=O [WORTMANNIN]
[25]
  inhibition: inactive
HEK293 [26]
  Activity: Toxic
HEK293 [27]
  Activity: Toxic
HEK293 [28]
  Activity: Toxic
HEK293 [29]
  Activity: Toxic

## O=C1NCCc2c(OCCCCN3CCCCC3)cccc21
[30]
  IC50: 600 nM
[31]
  inhibition: inactive

## CN(C)CC(=O)Nc1ccc2[nH]c(=O)c3ccccc3c2c1
[30]
  IC50: 25 nM
[32]
  inhibition: inactive
